GSH bead fluor – compound fluorescence on glutathione beads, profiling panel, artefact control, biophysical, 488/530 nm, flow cytometry; GSH beads flow cytometry, compound fluorescence 488/530 nm; stronger effect = higher value; fluorescence (KMESF) at 10 µM; actives 0.25% (n = 190,000); AID 1776, 2009; in the data active means fluorescence above about 89;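 further: glutathione beads carrying GST-tagged Bcl family fusion proteins plus one bare bead set; values are compound well signal with DMSO vehicle wells as background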
PKD1 inh – inhibitors of human PKD1 kinase, biochemical, fluorescence polarization | PKD1 kinase fluorescence polarization assay | actives 0.056% (n = 200,000) | inhibition, % (concentration not given with the values) | Serine/threonine-protein kinase D1 (Homo sapiens), Q15139 | AID 797, 2007
Target sequence (Q15139 whole entry, looked up): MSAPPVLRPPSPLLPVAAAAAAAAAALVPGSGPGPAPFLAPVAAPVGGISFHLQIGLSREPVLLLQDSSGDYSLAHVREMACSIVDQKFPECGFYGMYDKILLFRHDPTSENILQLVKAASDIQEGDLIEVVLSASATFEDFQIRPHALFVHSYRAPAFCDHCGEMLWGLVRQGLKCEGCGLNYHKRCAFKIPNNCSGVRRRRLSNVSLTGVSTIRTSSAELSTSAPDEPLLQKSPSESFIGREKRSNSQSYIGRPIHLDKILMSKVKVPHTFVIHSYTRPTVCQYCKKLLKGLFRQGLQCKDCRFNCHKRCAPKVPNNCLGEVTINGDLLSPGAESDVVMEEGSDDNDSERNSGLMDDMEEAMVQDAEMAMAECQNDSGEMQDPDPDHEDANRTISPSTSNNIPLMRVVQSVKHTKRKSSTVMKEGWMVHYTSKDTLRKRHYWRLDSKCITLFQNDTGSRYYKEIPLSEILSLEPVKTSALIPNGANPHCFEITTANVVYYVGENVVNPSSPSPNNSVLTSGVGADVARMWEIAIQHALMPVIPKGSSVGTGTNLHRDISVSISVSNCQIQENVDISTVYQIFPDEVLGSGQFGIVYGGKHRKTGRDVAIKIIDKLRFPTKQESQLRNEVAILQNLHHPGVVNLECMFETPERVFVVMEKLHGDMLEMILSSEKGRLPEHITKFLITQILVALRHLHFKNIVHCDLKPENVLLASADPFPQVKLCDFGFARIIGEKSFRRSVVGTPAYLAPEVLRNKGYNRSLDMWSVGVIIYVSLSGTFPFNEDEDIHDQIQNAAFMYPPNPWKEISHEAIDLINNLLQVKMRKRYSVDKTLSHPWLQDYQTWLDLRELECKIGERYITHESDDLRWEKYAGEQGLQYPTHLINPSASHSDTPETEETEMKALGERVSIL
Avidin bead fluor – green autofluorescence of compounds with avidin beads – biophysical, 488/530 nm, flow cytometry, artefact control, profiling panel. compound fluorescence 488/530 nm; stronger effect = higher value. fluorescence (KMESF) at 10 µM. actives 0.38% (n = 220,000). AID 1775, 2009; in the data active means fluorescence above about 47
ABCG2 block – ABCG2 efflux pump inhibitors, primary screen, multiplex with ABCB1, IgMXP3 cells, flow cytometry; Broad substrate specificity ATP-binding cassette transporter ABCG2 (Homo sapiens), Q9UNQ0; actives 0.1% (n = 190,000); AID 1325, 2008; JC-1 efflux; inhibition, % at 6.6 µM;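 active means inhibition above 80%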;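 further: 0% = DMSO and 100% = nicardipine control wells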
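System: two drug-resistant human cell lines, ABCG2 and ABCB1; controls: nicardipine high and DMSO low controls; times: 10 min exposure at 25 °C with rotation, no wash; detection: flow cytometry of retained JC-1 fluorescence; read-out basis: percent efflux inhibition, scaled nicardipine 100% to DMSO 0%; doses: one concentration, 6.6 µM final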
L major viab – Leishmania major promastigote growth inhibition, primary screen; Leishmania major promastigotes, resazurin fluorescence viability; inhibition, % at 10 µM; actives 9% (n = 200,000);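 further: promastigotes grown with compound for 44 hours at 28 °C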
ABCB1 block – ABCB1 efflux pump inhibitors, primary screen, cell-based, multiplex, flow cytometry, ABCG2 counter-screen; CCRF-Adr cells, JC-1 efflux; inhibition, % at 6.6 µM; actives 0.067% (n = 190,000); in the data active means inhibition above about 40%;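 further: 0% = vehicle and 100% = reference inhibitor; higher value means more JC-1 retained so stronger ABCB1 efflux block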
Active calls of the source: *; . = not tested or not shown. Shown is part of a subset that was picked to be rich in hits. Unless noted, no stated cut-off is given here; in the data, active means inhibition above about 50%; inactive means the rest.

SMILES | GSH bead fluor | PKD1 inh | Avidin bead fluor | ABCG2 block | L major viab | ABCB1 block
COc1ccc(CN=C2NC(=O)CC(C(=O)Nc3ccccc3C)S2)cc1 (configuration not stated) | 12 | -2 | 11 | 0 | -3 | 0
Cn1nnnc1SCC(=O)Nc1cc(C(=O)O)cc(C(=O)O)c1 | 59 | -3 | 5 | 0 | -1 | 0
CC(/C=N/n1c(-c2ccncc2)n[nH]c1=S)=C\c1ccco1 | . | . | 7 | . | . | .
C=CCONC(=O)c1cc(OCC(F)(F)F)ccc1OCC(F)(F)F | 53 | 0 | 25 | 5 | -1 | 1
O=C(/C=C/c1cc([N+](=O)[O-])ccc1OC(F)F)NCc1ccc(F)cc1 | 265* | -4 | 7 | 2 | -1 | 0
CC(=O)c1ccc(NC(=O)N2CCN(c3cccc(Cl)c3)CC2)cc1 | 30 | 1 | 9 | 4 | 59* | 0
Cc1ccc2cc(/C=C(\C#N)C(N)=O)c(N3CCCCC3)nc2c1 | 9 | -2 | 5 | -4 | 42 | -2
CN1CCc2c(sc(NC(=O)c3cc4cc([N+](=O)[O-])ccc4s3)c2C(N)=O)C1 | 6 | -6 | 20 | 3 | 100* | 0
CCC(=O)NC(c1cccs1)c1ccc2cccnc2c1O (configuration not stated) | 11 | 3 | 3 | 4 | 100* | 0
CC1CN(CCOc2ccc([N+](=O)[O-])cc2)CC(C)O1 (configuration not stated) | 10 | -5 | 15 | 6 | 85* | 0
Cc1ccc(OCCCN2CCCC2)c(C)c1 | 15 | -10 | 8 | 2 | 97* | 0
O=C(Nc1ccc(N2CCCCC2)c(Cl)c1)c1ncn[nH]1 | 16 | -6 | 13 | 13 | 2 | 0
COc1cccc(CN2CCN(C3CCN(c4ccccc4C)CC3)CC2CCO)c1 (configuration not stated) | 13 | 2 | 12 | 0 | 92* | 1
COc1ccc(/C=C/C(=O)c2ccc3ccccc3c2O)cc1CN1CCOCC1 | 12 | -9 | 33 | 9 | 34 | 9
O=C(NCc1ccccc1)c1cncc(Br)c1 | 7 | 0 | 3 | 3 | -6 | 0
CS(=O)(=O)N1CCc2cc(-c3csc(NC(=O)C(c4ccccc4)c4ccccc4)n3)ccc21 | 19 | 13 | 35 | 0 | 94* | 0
O=C(C1CC1)N1CCN=C1SCc1ccccc1Cl | 18 | -2 | 8 | -1 | -8 | -1
C/C(=N\NC(=O)c1nn(C)cc1Br)c1cccc(NC(=O)c2ccncc2)c1 | 11 | 0 | 13 | 62 | 63* | 1
O=C(c1ccc2c(c1)OCO2)C1CCCN(Cc2cccn2-c2cccnc2)C1 (configuration not stated) | 15 | 3 | 1 | 5 | 94* | 3
CC(C)N1CCc2c(sc(NC(=O)CCc3ccccc3)c2C(N)=O)C1 | 10 | -6 | 24 | 1 | 0 | 0
COc1cc(SC)ccc1C(=O)Nc1ccc(Br)cn1 | . | . | 8 | . | . | .
Cc1c(C(=O)C(=O)NCc2cccs2)c2ccccc2n1C | 20 | -4 | 6 | 2 | -1 | 0
CC(C)C[C@H](NC(=O)NCc1ccc(F)cc1)C(=O)O | . | . | 6 | . | . | .
O=C(CN1CCN(c2ccc(O)cc2)CC1)Nc1cc(S(=O)(=O)N2CCCC2)ccc1Cl | 13 | -4 | 11 | 50 | 42 | 1
Cc1c(C(=O)Oc2ccc(F)cc2)sc2ncn(Cc3cccc(F)c3)c(=O)c12 | 4 | -3 | 14 | 1 | 51* | -1
SMILES | GSH bead fluor | PKD1 inh | Avidin bead fluor | ABCG2 block | L major viab | ABCB1 block
CS(=O)(=O)c1nc(-c2ccccc2)c(-c2ccccc2)[nH]1 | 6 | 2 | 3 | 1 | -6 | 0
Cc1ccc(C(=O)/C=C/c2ccc(Br)cc2)o1 | 25 | 0 | 11 | 1 | 79* | 0
O=C(Nc1nccs1)c1cc(-c2ccco2)nc2ccccc12 | 5 | 6 | 1 | 0 | 6 | 0
COc1ccc(NC(=O)/C(C#N)=C/c2c(C)nn(-c3ccc(F)cc3)c2Cl)cc1Cl | 2 | -10 | 7 | 4 | 96* | 1
O=c1[nH]c(=O)c2ncc(-c3ccc(Cl)cc3)nc2[nH]1 | 12 | 0 | 9 | 2 | 80* | 0
OC1CCN(Cc2cccc(Oc3ccccc3)c2)CC1 | 25 | 1 | 14 | 1 | 100* | 0
COc1ccc(/C=N/NC(=O)CC(=O)NCCc2ccccc2)cc1OC | 24 | -3 | 5 | 0 | -2 | 0
CN(Cc1ccccc1)CC(O)COc1ccc(CNCCc2cccnc2)cc1 (configuration not stated) | 18 | 4 | 7 | 2 | 83* | 0
Cc1c(C#N)c(N)nc(Cl)c1C#N | 12 | 115* | 11 | 6 | 5 | 1
Oc1ccc(/C=N/Nc2ncc(Br)cn2)c(O)c1 | 7 | 1 | 23 | 49 | 99* | -1
C=CCN1C(c2ccc(Br)cc2)=CS/C1=C(/C#N)c1nnc(N2CCOCC2)n1-c1ccccc1 | 26 | -7 | 7 | 4 | 56* | 5
CC(=O)Oc1ccc(N(C(C)=O)S(=O)(=O)c2ccc(C)c([N+](=O)[O-])c2)cc1 | 4 | -1 | 7 | -1 | 30 | 0
Cc1ccc(S(=O)(=O)Nc2ccc(C(OC(=O)c3ccccc3[N+](=O)[O-])(C(F)(F)F)C(F)(F)F)cc2)cc1 | 6 | 12 | 13 | 0 | 100* | 0
CC1=CC(C)(C)Nc2ccc(OC(=O)CN3C(=O)c4ccccc4C3=O)cc21 | 15 | -1 | 32 | 8 | 101* | 2
COc1ccc(C(=O)N2CCNC(=O)C2CC(=O)Nc2ccc(C)cc2)cc1 (configuration not stated) | 16 | -2 | 10 | 20 | 100* | 1
COc1ccc(C2(O)CCN(CC(=O)Nc3nccs3)CC2)c(OC)c1 | 24 | -6 | 12 | 4 | 88* | 1
C=CC(c1ccccc1)C(C(=O)c1ccccc1)N(C)C (configuration not stated) | 15 | 1 | 11 | 0 | 9 | 0
CCOc1ccc(-c2nc[nH]c2[N+](=O)[O-])cc1 | 11 | -2 | 25 | 1 | -7 | 0
CCCCC(=O)NC(c1ccccc1Cl)c1c(O)ccc2ccccc12 (configuration not stated) | 3 | -7 | 14 | 5 | 99* | 4
O=C(NCCCN1CCOCC1)[C@@H]1CSC2c3ccccc3C(=O)N21 (some centres not stated) | 29 | -9 | 9 | 7 | 1 | 0
